Data from ChEMBL document CHEMBL3352026, “Structure-activity relationship of highly potent galactonoamidine inhibitors toward β-galactosidase (Aspergillus oryzae)” (J Med Chem, 2014).

Target: T1, Beta-galactosidase (Aspergillus oryzae, UniProt Q2U7N3)
T1 sequence (Q2U7N3 whole entry): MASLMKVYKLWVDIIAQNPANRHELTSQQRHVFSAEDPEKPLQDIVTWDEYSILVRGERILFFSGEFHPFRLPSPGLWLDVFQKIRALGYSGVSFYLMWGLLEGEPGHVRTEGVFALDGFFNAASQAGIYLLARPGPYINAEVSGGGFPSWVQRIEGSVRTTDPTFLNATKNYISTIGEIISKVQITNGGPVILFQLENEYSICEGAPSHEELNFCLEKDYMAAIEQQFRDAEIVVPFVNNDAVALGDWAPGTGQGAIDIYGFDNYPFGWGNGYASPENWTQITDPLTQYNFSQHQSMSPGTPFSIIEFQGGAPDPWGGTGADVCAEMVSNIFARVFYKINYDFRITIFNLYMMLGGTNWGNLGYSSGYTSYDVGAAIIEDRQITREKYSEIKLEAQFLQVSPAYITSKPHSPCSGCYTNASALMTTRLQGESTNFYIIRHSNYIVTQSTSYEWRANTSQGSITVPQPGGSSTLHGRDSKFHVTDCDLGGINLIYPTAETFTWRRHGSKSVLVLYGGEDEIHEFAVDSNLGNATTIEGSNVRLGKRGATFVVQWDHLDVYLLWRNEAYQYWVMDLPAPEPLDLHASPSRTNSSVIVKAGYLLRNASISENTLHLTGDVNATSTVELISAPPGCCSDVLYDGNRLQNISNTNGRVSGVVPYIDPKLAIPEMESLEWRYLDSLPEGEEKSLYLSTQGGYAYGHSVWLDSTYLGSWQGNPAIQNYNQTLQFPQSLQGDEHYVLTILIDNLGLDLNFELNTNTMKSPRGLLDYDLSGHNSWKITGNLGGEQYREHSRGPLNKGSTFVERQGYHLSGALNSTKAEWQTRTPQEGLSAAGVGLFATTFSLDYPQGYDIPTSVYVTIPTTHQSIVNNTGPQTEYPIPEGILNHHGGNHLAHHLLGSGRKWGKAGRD
Experiment: Inhibition of Aspergillus oryzae beta-galactosidase using 2-chloro-4-nitrophenyl beta-Dgalactopyranoside as substrate by spectrophotometry
Procedure, shortened: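 Dextrin-stabilised lyophilised A. oryzae enzyme in 50 mM acetate, pH 5.00, 30 °C, 100 μL. Substrate plus inhibitor preincubated 30 min before enzyme addition. 2-chloro-4-nitrophenolate read at 405 nm. […] For IC50, substrate was fixed, inhibitor 5 × 10⁻⁴–50 μM, read at 60 min against blanks, in duplicate.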
`COc1ccc(C/N=C2\N[C@H](CO)[C@H](O)[C@H](O)[C@H]2O)cc1` showed a Ki of 17.1 nM. `OC[C@H]1N/C(=N\Cc2ccc(C(F)(F)F)cc2)[C@H](O)[C@@H](O)[C@H]1O` gave a Ki of 15.7 nM. `OC[C@H]1N/C(=N\Cc2ccc(F)cc2)[C@H](O)[C@@H](O)[C@H]1O` showed a Ki of 10.1 nM. With `CC(C)(C)c1ccc(C/N=C2\N[C@H](CO)[C@H](O)[C@H](O)[C@H]2O)cc1` the Ki was 20.6 nM. With `OC[C@H]1N/C(=N\Cc2ccccc2F)[C@H](O)[C@@H](O)[C@H]1O` the Ki was 16.1 nM. Molecule `OC[C@H]1N/C(=N\Cc2cccc(F)c2)[C@H](O)[C@@H](O)[C@H]1O` has a Ki of 20.3 nM. In the case of `OC[C@H]1N/C(=N\Cc2ccccc2)[C@H](O)[C@@H](O)[C@H]1O`, the Ki is reported as 21.1 nM. `Cc1ccccc1C/N=C1\N[C@H](CO)[C@H](O)[C@H](O)[C@H]1O` gave a Ki of 23.6 nM. `Cc1cccc(C/N=C2\N[C@H](CO)[C@H](O)[C@H](O)[C@H]2O)c1` gave a Ki of 29.4 nM. `Cc1ccc(C/N=C2\N[C@H](CO)[C@H](O)[C@H](O)[C@H]2O)cc1` gave an IC50 of 36 nM and a Ki of 8 nM. With `CCC/N=C1\N[C@H](CO)[C@H](O)[C@H](O)[C@H]1O` the Ki was 149 nM. With `CCCCCCC/N=C1\N[C@H](CO)[C@H](O)[C@H](O)[C@H]1O` the IC50 was 107 nM and the Ki was 10.8 nM. Molecule `CCCCCCCCCCCC/N=C1\N[C@H](CO)[C@H](O)[C@H](O)[C@H]1O` has a Ki of 48.4 nM. `CCCCC(CC)/N=C1\N[C@H](CO)[C@H](O)[C@H](O)[C@H]1O` (stereo partly drawn) showed an IC50 of 22 nM and a Ki of 7.8 nM. In the case of `OC[C@H]1N/C(=N\CCCc2ccccc2)[C@H](O)[C@@H](O)[C@H]1O`, the IC50 is reported as 36 nM and the Ki is reported as 8.6 nM. Molecule `OC[C@H]1N/C(=N\C2CC2)[C@H](O)[C@@H](O)[C@H]1O` has a Ki of 31.9 nM. `OC[C@H]1N/C(=N\C2CCCCC2)[C@H](O)[C@@H](O)[C@H]1O` showed an IC50 of 4800 nM and a Ki of 602 nM. In the case of `OC[C@H]1N/C(=N\CC2CC2)[C@H](O)[C@@H](O)[C@H]1O`, the IC50 is reported as 0.86 nM and the Ki is reported as 9.5 nM. For `OC[C@H]1N/C(=N\CC2CCCCC2)[C@H](O)[C@@H](O)[C@H]1O`, the IC50 was 22 nM and the Ki was 11.3 nM. Work on `OC[C@H]1N/C(=N\CC2CCCCCC2)[C@H](O)[C@@H](O)[C@H]1O` yielded an IC50 of 36 nM and a Ki of 6.3 nM. For `N=C1N[C@H](CO)[C@H](O)[C@H](O)[C@H]1O`, the Ki was 150 nM. Molecule `O=C1N[C@H](CO)[C@H](O)[C@H](O)[C@H]1O` has a Ki of 615 nM.

Target: not listed separately
Experiment: Inhibition of Aspergillus niger beta-glucosidase
In the case of `OC[C@H]1N/C(=N/CCc2ccccc2)[C@H](O)[C@@H](O)[C@H]1O`, the Ki is reported as ≤ 1.2 nM.

Target: not listed separately
Experiment: Inhibition of Caldicellulosiruptor saccharolyticus beta-glucosidase
In the case of `OC[C@H]1N/C(=N/CCc2ccccc2)[C@H](O)[C@@H](O)[C@H]1O`, the Ki is reported as ≤ 1.2 nM.

Target: not listed separately
Experiment: Inhibition of almond beta-glucosidase
Design: species or system Prunus dulcis
In the case of `OC[C@H]1N/C(=N/CCc2ccccc2)[C@H](O)[C@@H](O)[C@H]1O`, the Ki is reported as ≤ 1.2 nM.
